Only some compounds are listed: those with a hit (about 5.7% of all), similar ones and a draw of the others.
SKKanGAS inh: S. pyogenes SKKanGAS growth inhibitors in kanamycin, primary screen, streptokinase expression inhibitor project, SKKanGAS strain, BacTiter-Glo luminescence | inhibition, % at 7.5 µM | 6 h | 300,000 tested, 1.3% active;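 active = mean replicate score, as percent of positive control median, at least 50; inconclusive = mean below 50 but one replicate at or above 50; inactive = mean and every replicate below 50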;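 note: strain carries kanamycin resistance gene driven by streptokinase promoter and grows in 40 µg/ml kanamycin; loss of luminescence reflects streptokinase promoter inhibition or plain growth inhibition; 0% = median of DMSO wells and 100% = positive control at its reference dose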
T cruzi inh: inhibitors of intracellular T. cruzi growth, primary screen, luminescence, NIH3T3 host cells; 300,000 tested, 1.4% active; inhibition, % (concentration not given with the values); T. cruzi beta-gal in NIH3T3, 90 h; AID 1885, 2009;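 active = mean inhibition across valid replicates above about 55%, limit read from the data; inconclusive = mean below that limit but half or more replicates reach it; inactive = mean below it, under half of replicates reach it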;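 note: signal also drops with host cell toxicity which is not excluded here; 0% = plate median of DMSO wells and 100% = zero luminescence signal; higher percent means less beta-gal luminescence so fewer parasites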
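Material: NIH/3T3 host cells with β-galactosidase reporter T. cruzi; Input: 5,000 host fibroblasts per well; Medium: DMEM, 2% fetal bovine serum; Compound: 50 nL DMSO compound solution per well; Schedule: 3 h host attachment, then at least 90 h co-culture; Detection: luminescent β-galactosidase signal after 60 min lysis.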
Calb FLC: C. albicans growth inhibition with fluconazole, primary screen, CaCi-2 strain, Alamar Blue fluorescence. growth inhibition, % (concentration not given with the values). C. albicans CaCi-2 (fluconazole-resistant clinical isolate) + fluconazole, 48 h. AID 1979, 2009. 300,000 tested, 0.57% active;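 active = growth inhibition above about 58% in most replicates, limit read from the data, passing the limit was not always enough; inconclusive = exactly half the replicates above a set limit; inactive = most replicates below a set limit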;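 note: all wells also contain fluconazole at 8 µg/ml as a sub-toxic cotreatment; 0% = median of DMSO wells and 100% = median of geldanamycin control wells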
Mdm2-MdmX inh: inhibitors of human Mdm2-MdmX association, primary screen, cell-based, luminescence, split luciferase, SaOS-2, uHTS | SaOS-2 split-luciferase Mdm2/MdmX complementation | inhibition, % at 8 µM | 330,000 tested, 3% active;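 active = inhibition of at least 50% at 8 µM in the primary screen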
Target sequence (O15151 whole entry, looked up): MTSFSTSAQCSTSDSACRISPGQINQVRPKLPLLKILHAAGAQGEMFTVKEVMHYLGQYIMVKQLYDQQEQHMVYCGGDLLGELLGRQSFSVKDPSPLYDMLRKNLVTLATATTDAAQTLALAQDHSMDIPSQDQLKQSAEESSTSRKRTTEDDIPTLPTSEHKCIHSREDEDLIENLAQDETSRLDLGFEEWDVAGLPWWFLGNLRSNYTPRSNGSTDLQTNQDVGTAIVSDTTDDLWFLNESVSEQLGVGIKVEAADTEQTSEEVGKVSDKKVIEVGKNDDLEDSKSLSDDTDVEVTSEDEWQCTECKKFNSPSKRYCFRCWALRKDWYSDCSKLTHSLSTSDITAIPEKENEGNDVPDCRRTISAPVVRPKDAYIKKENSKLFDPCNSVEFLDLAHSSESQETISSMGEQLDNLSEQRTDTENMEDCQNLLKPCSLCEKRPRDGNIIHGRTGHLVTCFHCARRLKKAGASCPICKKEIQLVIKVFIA
Target sequence (Q00987 whole entry, looked up): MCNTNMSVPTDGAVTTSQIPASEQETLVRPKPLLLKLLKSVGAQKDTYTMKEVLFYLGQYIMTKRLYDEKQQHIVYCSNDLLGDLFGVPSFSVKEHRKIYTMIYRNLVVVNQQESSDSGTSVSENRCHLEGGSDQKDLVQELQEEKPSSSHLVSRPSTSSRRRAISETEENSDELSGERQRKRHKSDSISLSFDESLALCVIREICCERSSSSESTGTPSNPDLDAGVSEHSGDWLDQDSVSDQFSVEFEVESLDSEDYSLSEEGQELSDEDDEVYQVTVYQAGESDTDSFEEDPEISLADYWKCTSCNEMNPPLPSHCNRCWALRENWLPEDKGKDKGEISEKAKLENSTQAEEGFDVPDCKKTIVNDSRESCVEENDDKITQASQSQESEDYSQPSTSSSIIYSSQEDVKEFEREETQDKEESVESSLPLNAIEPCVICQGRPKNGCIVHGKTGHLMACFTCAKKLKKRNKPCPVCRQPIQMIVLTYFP
CSC inhib: cancer stem cell viability inhibitors, primary screen, luminescence; AID 2717, 2010; cancer stem cell-like cells viability; inhibition, % at 7.5 µM; 300,000 tested, 1.1% active; in the data active = inhibition above about 75%; inconclusive = no clear call, values can overlap the other calls; tested in HMLE shEcad cells
Beta apoptosis: inhibitors of cytokine-induced beta cell apoptosis, primary screen, luminescence | protection from apoptosis, % (concentration not given with the values) | INS-1E cytokine-induced death, ATP luminescence, 48 h; percent of positive-control rescue, neutral wells zero | AID 435005, 2010 | 300,000 tested, 0.8% active;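 active = Every replicate reaches about 75%, or at least half do and their mean reaches it too, limit read from the data; inconclusive = At least half of replicates reach the limit but their mean does not; inactive = Under half of replicates reach the limit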;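 note: 0% = cytokine-treated negative control wells and 100% = positive control rescue; higher means more ATP so stronger rescue from cytokine killing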
* marks the source's active call; other numbers are inactive results; ? = inconclusive; . = no result given.

SMILES	SKKanGAS inh	T cruzi inh	Calb FLC	Mdm2-MdmX inh	CSC inhib	Beta apoptosis
COc1ccc(N(CC(=O)NCc2ccco2)C(=O)CNS(=O)(=O)c2ccc(Cl)cc2)cc1	0	7	-2	20	3	0
CC1=NN(C(N)=S)C(=O)C1N=Nc1c(C)cc(C)cc1C (stereo unspecified)	51*	-8	-8	-4	-7	24
O=C(Nc1cccc(OC(=O)c2ccc(Br)o2)c1)c1ccccc1	-8	-7	-4	-7	-1	-5
O=C(CNCCc1ccc(Cl)cc1)Nc1ccc(C(=O)N2CCCCC2)cc1	-2	62*	3	24	14	0
O=C(COc1cccnc1[N+](=O)[O-])NCc1ccccc1	7	8	-4	-12	1	-4
Cc1c(CCC(=O)O)c(=O)oc2cc3occ(-c4ccc(Br)cc4)c3cc12	77*	-2	45	4	-5	8
CS(=O)(=O)c1ccc(C(=O)CN2C(=O)NC3(CCCc4ccccc43)C2=O)cc1 (stereo unspecified)	.	.	.	-8	.	0
NC1=NC[C@@H](Cc2ccc(O)cc2)N1CCc1cc(C(F)(F)F)cc(C(F)(F)F)c1	0	-6	-2	14	10	-6
C=CCn1c(SCc2ccc(F)cc2)nnc1-c1sc2nc(C)cc(C)c2c1N	4	63*	-2	4	-8	2
CC(/C=C1\SC(=S)N(C(C(=O)O)c2ccccc2)C1=O)=C\c1ccccc1 (stereo unspecified)	61*	-4	11	-1	22	-8
Cc1cccc2[nH]c3c(N4CC=C(c5ccc(F)cc5)CC4)ncnc3c12	82*	34	10	25	78*	3
CN(C)CCN(C(=O)c1ccc2ccccc2c1)c1nc2cc3c(cc2s1)OCCO3	7	25	-1	3	-4	-18
Cc1ccc(NC(=O)NCC2CCN(Cc3cccc(Cl)c3)CC2)cc1Cl	12	62*	-5	31	?	120*
O=C(Nc1ccc(-c2csc(Nc3ccccc3)n2)cc1)c1ccccc1	5	9	0	-6	16	11
CCOC(=O)CSc1nc2sc3c(c2c(=O)n1-c1ccccc1)CCN(C(C)C)C3	8	29	8	-16	-2	-9
CN(C)CC1CCCCC1OC(=O)c1ccc(Cl)cc1 (stereo unspecified)	1	-8	-2	9	.	-16
CN(Cc1ccc(N(C)C)cc1)C(=O)c1cc2ccccc2o1	60*	42	7	9	11	3
C[C@H](NC(N)=O)C(=O)Nc1ccc(N2CCOCC2)c(S(=O)(=O)Nc2ccc(Cl)cc2)c1	.	.	.	-13	.	.
C/C(Cn1nnc([N+](=O)[O-])n1)=N\NC(=O)c1ccncc1	10	57*	25	9	-18	-3
O=C(c1ccc2c(c1)OCO2)C1CCCN(C2CCN(CCc3ccccc3)CC2)C1 (stereo unspecified)	-10	69*	7	30	41	1
CN(C)C(CNC(=O)c1cc(-c2ccco2)nc2ccccc12)c1ccccc1 (stereo unspecified)	.	.	.	-2	-13	-3
O=[N+]([O-])c1ccc(N/N=C/c2c[nH]c3ccccc23)c(S(=O)(=O)Nc2ccc(Cl)cc2)c1	77*	29	-15	18	101*	12
NC(=S)N/N=C/c1ccc(-c2ccc(SC(F)F)cc2)o1	-11	72*	-2	1	43	14
Cc1nc2ccccn2c1C(=O)N/N=C/c1ccc([N+](=O)[O-])cc1	-6	-15	29	11	-4	-5
O=C(NCCCN1CCOCC1)c1ccc(CSc2ccc(Cl)cc2)cc1	0	31	22	-5	76*	-1
SMILES	SKKanGAS inh	T cruzi inh	Calb FLC	Mdm2-MdmX inh	CSC inhib	Beta apoptosis
CCCCn1c(=O)[nH]c(=O)c2c1nc(-c1ccc(C)c([N+](=O)[O-])c1)n2CC	5	-17	2	37	-5	15
O=C(Cc1nc2ccccc2s1)c1ccc(O)cc1O	3	2	91*	-80	17	-4
O=C(CN1CCN(c2ccccc2F)CC1)NC(=O)NC1CCCCC1	.	.	.	2	-15	-5
Cc1cccc(-n2c(C)cc(/C=N/n3cnnc3)c2C)c1	7	8	-3	-3	-8	111*
CCC[C@H]1COCCS(=O)(=O)N1Cc1ccc(Br)cc1	3	9	23	21	1	-3
Cc1ccc(C(=O)ONc2ccc(N=NC(=O)c3ccccc3O)cc2)cc1	11	-4	-33	-10	78*	4
O=C(CSc1nnc(-c2ccccc2)n1Cc1ccccc1)N1CCOCC1	-6	-1	-17	-2	-5	.
Cc1onc(-c2c(F)cccc2Cl)c1C(=O)NCc1ccc2c(c1)OCO2	59*	5	-16	18	-9	-2
CC(NC(=O)CCNC(=O)c1ccc(Br)cc1)c1ccc(-n2ccnc2)cc1 (stereo unspecified)	-3	-1	-3	23	-16	1
CC(=O)c1ccc(S(=O)(=O)N2CCN(CCOc3ccccc3)CC2)cc1	.	.	.	-9	1	-1
COc1ccc(C)cc1NC(=O)CCC(=O)Nc1ccc2nc(N3CCN(C)CC3)cc(C)c2c1	-5	65*	-2	44	.	4
COc1ccc(C)cc1N=Nc1ccc(O)c2ncccc12	94*	?	109*	.	.	.
CCCCCCCNC(=O)C1(CC2CC(c3cccc(Br)c3)=NO2)CCN(C(=O)c2ccccc2)CC1 (stereo unspecified)	39	61*	6	14	-4	4
CC(C)c1ccc(-n2c(-c3ccccc3)c[n+]3c2CCc2ccccc2-3)cc1	-11	67*	-29	.	.	.
O=C1/C(=C/c2cccnc2)CCc2c1[nH]c1ccccc21	14	1	76*	16	19	-25
CN1/C(=C\C(=O)CN2C(=O)NC3(CCCCCC3)C2=O)C(C)(C)c2ccccc21	4	38	3	-3	-10	113*
CC12CCC(=O)N1C(C(=O)N1CCN(c3cccc(Cl)c3)CC1)CS2 (stereo unspecified)	.	.	.	-14	1	-1
Cn1cnc([N+](=O)[O-])c1Sc1ncnc2nc[nH]c12	47	16	-1	20	85*	3
CC1=Nc2ccccc2/C1=C\c1sc(Nc2ccc(C)cc2)nc1O	37	29	4	37	85*	42
CC1(c2ccc(Cl)cc2)NC(=O)N(CC(=O)N2CCc3ccccc32)C1=O (stereo unspecified)	.	.	.	0	-34	1
COc1ccc(Cl)cc1Nc1nc(N)c2ccccc2n1	-8	43	20	-70	18	5
